Measured values reported in ChEMBL document CHEMBL1152612, “Ursolic acid derivatives induce cell cycle arrest and apoptosis in NTUB1 cells associated with reactive oxygen species” (Bioorg Med Chem, 2009).
Calls of active or inactive are those of the source. The calls are words filed in the database; no cut-off is given here.

What was measured:
[1] = Cell cycle arrest in human NTUB1 cells assessed as accumulation at G2/M phase at 20 uM after 48 hrs using propidium iodide staining by flow cytometry; assay type: functional, cell-based
Method in brief: (§1)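 NTUB1 cells plated at 8 × 10⁵ per 10 cm dish and exposed to compound for 24 or 48 h; untreated controls got medium alone. Cells trypsinized, PBS-washed and fixed overnight in ice-cold MeOH at −20 °C, then stained with 50 µg/mL propidium iodide plus RNase A. DNA content was read by flow cytometry, with apoptosis taken as sub-G1 accumulation. Three independent experiments.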

[2] = Cell cycle arrest in human NTUB1 cells assessed as accumulation at S phase at 20 uM after 48 hrs using propidium iodide staining by flow cytometry; assay type: functional, cell-based; method in brief: as §1
[3] = Cell cycle arrest in human NTUB1 cells assessed as accumulation at G1 phase at 20 uM after 24 hrs using propidium iodide staining by flow cytometry; assay type: functional, cell-based; method in brief: as §1
[4] = Cell cycle arrest in human NTUB1 cells assessed as accumulation at G2/M phase at 40 uM after 48 hrs using propidium iodide staining by flow cytometry; assay type: functional, cell-based; method in brief: as §1
NTUB1 [5] = experiment: Increase in intracellular reactive oxygen species level in human NTUB1 cells at 40 uM after 24 hrs in presence of 1 mM N-acetyl-cysteine by DCFH-DA staining; assay type: functional, cell-based
Method in brief: (§2)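 NTUB1 cells treated for 24 or 48 h, with or without 1 mM N-acetylcysteine. DCFH-DA (10 µM) added 30 min before harvest; cells then trypsinized, PBS-washed, and DCF green fluorescence read at once by flow cytometry through a 525 nm band-pass filter. Three independent experiments.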

[6] = Induction of apoptosis in human NTUB1 cells assessed as accumulation at subG1 phase at 40 uM after 24 hrs using propidium iodide staining by flow cytometry; assay type: functional; method in brief: as §1
[7] = Induction of apoptosis in human NTUB1 cells assessed as accumulation at subG1 phase at 20 uM after 48 hrs using propidium iodide staining by flow cytometry; assay type: functional; method in brief: as §1
[8] = Cell cycle arrest in human NTUB1 cells assessed as accumulation at G2/M phase at 20 uM after 24 hrs using propidium iodide staining by flow cytometry; assay type: functional, cell-based; method in brief: as §1
[9] = Cell cycle arrest in human NTUB1 cells assessed as accumulation at G2/M phase at 10 uM after 24 hrs using propidium iodide staining by flow cytometry; assay type: functional, cell-based; method in brief: as §1
[10] = Induction of apoptosis in human NTUB1 cells assessed as accumulation at subG1 phase at 40 uM after 48 hrs using propidium iodide staining by flow cytometry; assay type: functional; method in brief: as §1
[11] = Induction of apoptosis in human NTUB1 cells assessed as accumulation at subG1 phase at 10 uM after 24 hrs using propidium iodide staining by flow cytometry; assay type: functional; method in brief: as §1
NTUB1 [12] = experiment: Increase in intracellular reactive oxygen species level in human NTUB1 cells at 40 uM after 48 hrs by DCFH-DA staining; assay type: functional, cell-based; method in brief: as §2
[13] = Cell cycle arrest in human NTUB1 cells assessed as accumulation at G1 phase at 10 uM after 24 hrs using propidium iodide staining by flow cytometry; assay type: functional, cell-based; method in brief: as §1
[14] = Cell cycle arrest in human NTUB1 cells assessed as accumulation at S phase at 40 uM after 24 hrs using propidium iodide staining by flow cytometry; assay type: functional, cell-based; method in brief: as §1
NTUB1 [15] = experiment: Increase in intracellular reactive oxygen species level in human NTUB1 cells at 40 uM after 24 hrs by DCFH-DA staining; assay type: functional, cell-based; method in brief: as §2
[16] = Cell cycle arrest in human NTUB1 cells assessed as accumulation at G1 phase at 40 uM after 24 hrs using propidium iodide staining by flow cytometry; assay type: functional, cell-based; method in brief: as §1
[17] = Cell cycle arrest in human NTUB1 cells assessed as accumulation at G1 phase at 20 uM after 48 hrs using propidium iodide staining by flow cytometry; assay type: functional, cell-based; method in brief: as §1
[18] = Cell cycle arrest in human NTUB1 cells assessed as accumulation at G1 phase at 40 uM after 48 hrs using propidium iodide staining by flow cytometry; assay type: functional, cell-based; method in brief: as §1
PC-3 = experiment: Cytotoxicity against human PC3 cells at 50 uM after 72 hrs by MTT assay; assay type: functional, cell-based
Method in brief: (§3)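 Cells grown in RPMI 1640 with 10% FBS, penicillin/streptomycin and 2 mM L-glutamine at 37 °C under 5% CO₂. Seeded 1800 cells/well, left overnight, then given graded compound concentrations for 72 h; compounds diluted from DMSO, 0.1% DMSO in medium and in controls. MTT 2 mg/mL in PBS for 3 h, formazan dissolved in DMSO, absorbance 540 nm. Viability given as % of control; IC50 by median-effect analysis, mean ± SD.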

[19] = Cytotoxicity against human NTUB1 cells after 72 hrs by MTT assay; assay type: functional, cell-based; settings: NTUB1, 72 h; method in brief: as §3
NTUB1 [20] = experiment: Increase in intracellular reactive oxygen species level in human NTUB1 cells at 20 uM after 48 hrs by DCFH-DA staining; assay type: functional, cell-based; method in brief: as §2
[21] = Cell cycle arrest in human NTUB1 cells assessed as accumulation at S phase at 20 uM after 24 hrs using propidium iodide staining by flow cytometry; assay type: functional, cell-based; method in brief: as §1
[22] = Cell cycle arrest in human NTUB1 cells assessed as accumulation at S phase at 40 uM after 48 hrs using propidium iodide staining by flow cytometry; assay type: functional, cell-based; method in brief: as §1
NTUB1 [23] = experiment: Increase in intracellular reactive oxygen species level in human NTUB1 cells at 40 uM after 48 hrs in presence of 1 mM N-acetyl-cysteine by DCFH-DA staining; assay type: functional, cell-based; method in brief: as §2
A549 = experiment: Cytotoxicity against human A549 cells at 50 uM after 72 hrs by MTT assay; assay type: functional, cell-based; method in brief: as §3
[24] = Induction of apoptosis in human NTUB1 cells assessed as accumulation at subG1 phase at 20 uM after 24 hrs using propidium iodide staining by flow cytometry; assay type: functional; method in brief: as §1
[25] = Cell cycle arrest in human NTUB1 cells assessed as accumulation at G2/M phase at 40 uM after 24 hrs using propidium iodide staining by flow cytometry; assay type: functional, cell-based; method in brief: as §1
[26] = Cell cycle arrest in human NTUB1 cells assessed as accumulation at S phase at 10 uM after 24 hrs using propidium iodide staining by flow cytometry; assay type: functional, cell-based; method in brief: as §1
NTUB1 [27] = experiment: Increase in intracellular reactive oxygen species level in human NTUB1 cells at 20 uM after 48 hrs in presence of 1 mM N-acetyl-cysteine by DCFH-DA staining; assay type: functional, cell-based; method in brief: as §2
[28] = Cell cycle arrest in human NTUB1 cells assessed as accumulation at G1 phase at 50 uM after 24 hrs using propidium iodide staining by flow cytometry; assay type: functional, cell-based; method in brief: as §1
[29] = Induction of apoptosis in human NTUB1 cells assessed as accumulation at subG1 phase at 50 uM after 48 hrs using propidium iodide staining by flow cytometry; assay type: functional; method in brief: as §1
[30] = Cell cycle arrest in human NTUB1 cells assessed as accumulation at S phase at 50 uM after 48 hrs using propidium iodide staining by flow cytometry; assay type: functional, cell-based; method in brief: as §1
[31] = Cell cycle arrest in human NTUB1 cells assessed as accumulation at G1 phase at 50 uM after 48 hrs using propidium iodide staining by flow cytometry; assay type: functional, cell-based; method in brief: as §1
[32] = Cell cycle arrest in human NTUB1 cells assessed as accumulation at G2/M phase at 50 uM after 24 hrs using propidium iodide staining by flow cytometry; assay type: functional, cell-based; method in brief: as §1
Tubulin (Homo sapiens) = Tubulin (Homo sapiens) (UniProt P68371+Q9H4B7+P0DPH7+P68366+Q13509+Q71U36+P04350+Q3ZCM7+P07437+P68363+Q9BQE3+Q6PEY2+Q13885+Q9BVA1+Q9BUF5); experiment: Inhibition of tubulin polymerization in human NTUB1 cells assessed as blockade of microtubule assembly at 50 uM by indirect immunofluorescence staining; assay type: cell-based
Method in brief: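 NTUB1 cells on coverslips were treated for 24 h, then fixed in 2% formaldehyde/PBS for 20 min and in cold methanol (−20 °C) for 3 min. Stained with anti-α-tubulin monoclonal antibody for 3 h at room temperature, then rhodamine-conjugated secondary antibody for 1 h in the dark. Mounted in 80% glycerol/PBS and examined by fluorescence microscopy.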

NTUB1 [33] = experiment: Increase in intracellular reactive oxygen species level in human NTUB1 cells at 20 uM after 24 hrs by DCFH-DA staining; assay type: functional, cell-based; method in brief: as §2
NTUB1 [34] = experiment: Increase in intracellular reactive oxygen species level in human NTUB1 cells at 50 uM after 24 hrs in presence of 1 mM N-acetyl-cysteine by DCFH-DA staining; assay type: functional, cell-based; method in brief: as §2
NTUB1 [35] = experiment: Increase in intracellular reactive oxygen species level in human NTUB1 cells at 50 uM after 48 hrs in presence of 1 mM N-acetyl-cysteine by DCFH-DA staining; assay type: functional, cell-based; method in brief: as §2
[36] = Cell cycle arrest in human NTUB1 cells assessed as accumulation at S phase at 50 uM after 24 hrs using propidium iodide staining by flow cytometry; assay type: functional, cell-based; method in brief: as §1
[37] = Induction of apoptosis in human NTUB1 cells assessed as accumulation at subG1 phase at 50 uM after 24 hrs using propidium iodide staining by flow cytometry; assay type: functional; method in brief: as §1
NTUB1 [38] = experiment: Increase in intracellular reactive oxygen species level in human NTUB1 cells at 20 uM after 24 hrs in presence of 1 mM N-acetyl-cysteine by DCFH-DA staining; assay type: functional, cell-based; method in brief: as §2
[39] = Cell cycle arrest in human NTUB1 cells assessed as accumulation at G2/M phase at 50 uM after 48 hrs using propidium iodide staining by flow cytometry; assay type: functional, cell-based; method in brief: as §1
NTUB1 [40] = experiment: Increase in intracellular reactive oxygen species level in human NTUB1 cells at 50 uM after 48 hrs by DCFH-DA staining; assay type: functional, cell-based; method in brief: as §2
NTUB1 [41] = experiment: Increase in intracellular reactive oxygen species level in human NTUB1 cells at 50 uM after 24 hrs by DCFH-DA staining; assay type: functional, cell-based; method in brief: as §2

`CC(C)OC(=O)[C@]12CC[C@@H](C)[C@H](C)[C@H]1C1=CC[C@@H]3[C@@]4(C)CC[C@H](O)C(C)(C)[C@@H]4CC[C@@]3(C)[C@]1(C)CC2` showed an Activity [1] of 16.2%, an Activity [2] of 20.5% and an Activity [3] of 51%. The Activity [4] was 1.96%, the Activity (NTUB1 [5]) was “inactive” and the Activity [6] was 23.73%. The Activity [7] was 6.73%, the Activity [8] was 9.18% and the Activity [9] was 15.3%. For the same compound, the Activity [10] was 43.81%, the Activity [11] was 13.8% and the Activity (NTUB1 [12]) was “Active”. For the same compound, the Activity [13] was 33.9%, the Activity [14] was 4.53% and the Activity (NTUB1 [15]) was “Active”. It also gave an Activity [16] of 58.1%, an Activity [17] of 52.1% and an Activity [18] of 8.53%. The Activity (PC-3) was “Active”, the IC50 [19] was 7.97 µM and the Activity (NTUB1 [20]) was “Active”. For the same compound, the Activity [21] was 15.8%, the Activity [22] was 1.31% and the Activity (NTUB1 [23]) was “Active”. The Activity (A549) was “Active”, the Activity [24] was 23.5% and the Activity [25] was 11%. The Activity [26] was 31.7% and the Activity (NTUB1 [27]) was “Active”.

Compound `C=C(C)[C@@H]1CC[C@]2(C)[C@H](CC=C3[C@@H]4[C@@H](C)[C@H](C)CC[C@]4(C(=O)O)CC[C@]32C)[C@@]1(C)CCC(=O)O` has an Activity [1] of 16.6%, an Activity [2] of 20.6% and an Activity [28] of 52.2%. It also gave an Activity [3] of 41.3%, an Activity [29] of 14% and an Activity [7] of 5.12%. It also gave an Activity [8] of 10.9%, an Activity [30] of 3.05% and an Activity [31] of 66.4%. For the same compound, the Activity [32] was 13.1%, the Activity (Tubulin (Homo sapiens)) was “Active” and the Activity (NTUB1 [33]) was “Active”. For the same compound, the Activity [17] was 52.2%, the Activity (NTUB1 [34]) was “inactive” and the Activity (PC-3) was “Active”. For the same compound, the IC50 [19] was 25.5 µM, the Activity (NTUB1 [20]) was “Active” and the Activity [21] was 23.7%. For the same compound, the Activity (A549) was “Active”, the Activity (NTUB1 [35]) was “Active” and the Activity [36] was 6.9%. For the same compound, the Activity [24] was 21.68%, the Activity [37] was 25.75% and the Activity (NTUB1 [38]) was “inactive”. The Activity [39] was 11.1%, the Activity (NTUB1 [40]) was “Active” and the Activity (NTUB1 [41]) was “Active”. The Activity (NTUB1 [27]) was “Active”.
